From ChEMBL document CHEMBL3244142, “Antifungal properties of 2-bromo-3-fluorosuccinic acid esters and related compounds” (1977)
Values after ≈ are worked out from the molar mass of the structure shown.

Key:
[1] = system: Aspergillus niger; assay: Antifungal activity against Aspergillus niger ATCC 1004 at pH 5.6 after 5 days in presence of 10% beef serum; assay type: functional
Outline: (§1)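 Agar-dilution MIC in Sabouraud dextrose agar at pH 5.6 or 7.0, with or without 10% beef serum. Plates were incubated at 28 °C for 5 days. MIC is the lowest concentration (µg/mL) giving 100% inhibition. Steps were 1 µg/mL up to 10, 2 µg/mL from 10–20, and 10 µg/mL from 20–100; 100 µg/mL was the top level, and no inhibition there is scored as >100.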

[2] = system: Aspergillus niger; assay: Antifungal activity against Aspergillus niger ATCC 1004 at pH 7 after 5 days in absence of 10% beef serum; assay type: functional; outline: as §1
[3] = system: Aspergillus niger; assay: Antifungal activity against Aspergillus niger ATCC 1004 at pH 7 after 5 days in presence of 10% beef serum; assay type: functional; outline: as §1
[4] = system: Mucor mucedo; assay: Antifungal activity against Mucor mucedo ATCC 7941 at pH 5.6 after 5 days in absence of 10% beef serum; assay type: functional
[5] = system: Mucor mucedo; assay: Antifungal activity against Mucor mucedo ATCC 7941 at pH 7 after 5 days in presence of 10% beef serum; assay type: functional
[6] = system: Trichophyton mentagrophytes; assay: Antifungal activity against Trichophyton mentagrophytes ATCC 9129 at pH 5.6 after 5 days in absence of 10% beef serum; assay type: functional; outline: as §1
[7] = system: Trichophyton mentagrophytes; assay: Antifungal activity against Trichophyton mentagrophytes ATCC 9129 at pH 5.6 after 5 days in presence of 10% beef serum; assay type: functional; outline: as §1
[8] = system: Trichophyton mentagrophytes; assay: Antifungal activity against Trichophyton mentagrophytes ATCC 9129 at pH 7 after 5 days in absence of 10% beef serum; assay type: functional; outline: as §1
[9] = system: Trichophyton mentagrophytes; assay: Antifungal activity against Trichophyton mentagrophytes ATCC 9129 at pH 7 after 5 days in presence of 10% beef serum; assay type: functional; outline: as §1
[10] = system: Candida albicans; assay: Antifungal activity against Candida albicans ATCC 10231 at pH 5.6 after 5 days in presence of 10% beef serum; assay type: functional
[11] = system: Candida albicans; assay: Antifungal activity against Candida albicans ATCC 10231 at pH 7 after 5 days in presence of 10% beef serum; assay type: functional
[12] = system: Aspergillus niger; assay: Antifungal activity against Aspergillus niger ATCC 1004 at pH 5.6 after 5 days in absence of 10% beef serum; assay type: functional; outline: as §1
[13] = system: Mucor mucedo; assay: Antifungal activity against Mucor mucedo ATCC 7941 at pH 7 after 20 h in absence of 10% beef serum; conditions: ATCC 7941, 20 h
[14] = system: Mucor mucedo; assay: Antifungal activity against Mucor mucedo ATCC 7941 at pH 5.6 after 20 h in presence of 10% beef serum; conditions: ATCC 7941, 20 h
[15] = system: Candida albicans; assay: Antifungal activity against Candida albicans ATCC 10231 at pH 7 after 20 h in absence of 10% beef serum; conditions: ATCC 10231, 20 h
[16] = system: Candida albicans; assay: Antifungal activity against Candida albicans ATCC 10231 at pH 5.6 after 20 h in absence of 10% beef serum; conditions: ATCC 10231, 20 h
[17] = system: Mucor mucedo; assay: Antifungal activity against Mucor mucedo ATCC 7941 at pH 7 after 20 h in presence of 10% beef serum; conditions: ATCC 7941, 20 h
[18] = system: Mucor mucedo; assay: Antifungal activity against Mucor mucedo ATCC 7941 at pH 5.6 after 5 days in presence of 10% beef serum; assay type: functional
[19] = system: Mucor mucedo; assay: Antifungal activity against Mucor mucedo ATCC 7941 at pH 7 after 5 days in absence of 10% beef serum; assay type: functional
[20] = system: Candida albicans; assay: Antifungal activity against Candida albicans ATCC 10231 at pH 5.6 after 5 days in absence of 10% beef serum; assay type: functional
[21] = system: Candida albicans; assay: Antifungal activity against Candida albicans ATCC 10231 at pH 7 after 5 days in absence of 10% beef serum; assay type: functional
[22] = Aspergillus niger, ATCC 1004, 120 h, read-out: MIC
[23] = Mucor mucedo, ATCC 7941, 120 h, read-out: MIC
[24] = Trichophyton mentagrophytes, ATCC 9129, 120 h, read-out: MIC
[25] = Candida albicans, ATCC 10231, 120 h, read-out: MIC

| SMILES | MIC [1, 22] | MIC [2, 22] | MIC [3] | MIC [4, 23] | MIC [5] | MIC [6, 24] | MIC [7] | MIC [8] | MIC [9, 24] | MIC [10, 25] | MIC [11, 25] | MIC [12] | MIC [13] | MIC [14] | MIC [15] | MIC [16] | MIC [3, 22] | MIC [7, 24] | MIC [8, 24] | MIC [12, 22] | also measured |
| --- | --- | --- | --- | --- | --- | --- | --- | --- | --- | --- | --- | --- | --- | --- | --- | --- | --- | --- | --- | --- | --- |
| COC(=O)C(Br)C(Br)C(=O)OC (stereo in doubt) | 50 µg/mL | 60 µg/mL (≈ 197 µM) | 90 µg/mL | 6 µg/mL (≈ 19.7 µM) | 30 µg/mL | 2 µg/mL (≈ 6.58 µM) | 12 µg/mL | 9 µg/mL (≈ 29.6 µM) | 20 µg/mL | 30 µg/mL | 70 µg/mL | 30 µg/mL (≈ 98.7 µM) | 12 µg/mL (≈ 39.5 µM) | 14 µg/mL | 50 µg/mL (≈ 165 µM) | 20 µg/mL (≈ 65.8 µM) | – | – | – | – | – |
| COC(=O)[C@@H](F)[C@@H](Br)C(=O)OC (relative stereo) | 20 µg/mL | 40 µg/mL (≈ 165 µM) | – | 7 µg/mL (≈ 28.8 µM) | – | < 1 µg/mL | – | – | 5 µg/mL | 14 µg/mL | 30 µg/mL | – | 8 µg/mL (≈ 32.9 µM) | 8 µg/mL | 20 µg/mL (≈ 82.3 µM) | 9 µg/mL (≈ 37 µM) | 40 µg/mL | 2 µg/mL | 2 µg/mL (≈ 8.23 µM) | 20 µg/mL (≈ 82.3 µM) | MIC [17]: 12 µg/mL |
| COC(=O)C(Br)C(Br)C(=O)OC (racemic) | – | – | 40 µg/mL | – | 14 µg/mL | – | 4 µg/mL | 4 µg/mL (≈ 13.2 µM) | – | – | – | 14 µg/mL (≈ 46.1 µM) | – | – | – | – | – | – | – | – | MIC [1]: 30 µg/mL; MIC [2]: 40 µg/mL (≈ 132 µM); MIC [4]: 6 µg/mL (≈ 19.7 µM); MIC [18]: 9 µg/mL; MIC [19]: 8 µg/mL (≈ 26.3 µM); MIC [6]: 2 µg/mL (≈ 6.58 µM); MIC [9]: 10 µg/mL; MIC [20]: 16 µg/mL (≈ 52.6 µM); MIC [10]: 20 µg/mL; MIC [21]: 30 µg/mL (≈ 98.7 µM); MIC [11]: 60 µg/mL |
| COC(=O)[C@H](F)[C@@H](Br)C(=O)OC (relative stereo) | 14 µg/mL | 30 µg/mL (≈ 123 µM) | – | 12 µg/mL (≈ 49.4 µM) | – | < 1 µg/mL | – | – | 6 µg/mL | 8 µg/mL | 16 µg/mL | – | 14 µg/mL (≈ 57.6 µM) | 12 µg/mL | 16 µg/mL (≈ 65.8 µM) | 6 µg/mL (≈ 24.7 µM) | 40 µg/mL | 3 µg/mL | 3 µg/mL (≈ 12.3 µM) | 12 µg/mL (≈ 49.4 µM) | MIC [17]: 20 µg/mL |
